Consider 1 compound from PMC7024744 (Journal of Pesticide Science, 2020).

One assay deals with V. mali. Briefly: fungicidal activity in vitro, mycelium growth rate method. It counts as cell-based. To be noted: Cytospora mali, read-out: Antifungal activity in vitro, inhibition, V. mali. An outline of the steps:
(§1)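 Mycelium growth rate method. Test compounds were dissolved in acetone as a 100 mg/L stock and tested at 50 mg/L. Boscalid served as positive control and acetone as negative control. Plates were incubated at 25°C. Inhibition (%) was calculated from the average mycelial diameter (mm) with compound versus the negative-control diameter.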

For another assay, the system named is B. cinerea. The assay is described as above. It counts as cell-based. The following applies: Botrytis cinerea, read-out: Antifungal activity in vitro, inhibition, B. cinerea. An outline of the steps:
as §1

The target in the next assay is porcine SDH (Sus scrofa, UniProt A5GZW8+D0VWV4+Q007T0+Q0QF01). Kind of assay: SDH enzymatic inhibition assay. In kind it is biochemical, swine. In outline: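 Porcine SDH quantified by double-antibody sandwich ELISA. Plates were coated with purified porcine SDH antibody, then monoclonal antibody and HRP-labelled SDH antibody were added. After washing, TMB substrate was added, followed by acid. OD was read at 450 nm. SDH activity concentration was taken from a standard curve of standard-substance concentration against OD and corrected for sample dilution.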
Chain of porcine SDH (Q0QF01 43-664): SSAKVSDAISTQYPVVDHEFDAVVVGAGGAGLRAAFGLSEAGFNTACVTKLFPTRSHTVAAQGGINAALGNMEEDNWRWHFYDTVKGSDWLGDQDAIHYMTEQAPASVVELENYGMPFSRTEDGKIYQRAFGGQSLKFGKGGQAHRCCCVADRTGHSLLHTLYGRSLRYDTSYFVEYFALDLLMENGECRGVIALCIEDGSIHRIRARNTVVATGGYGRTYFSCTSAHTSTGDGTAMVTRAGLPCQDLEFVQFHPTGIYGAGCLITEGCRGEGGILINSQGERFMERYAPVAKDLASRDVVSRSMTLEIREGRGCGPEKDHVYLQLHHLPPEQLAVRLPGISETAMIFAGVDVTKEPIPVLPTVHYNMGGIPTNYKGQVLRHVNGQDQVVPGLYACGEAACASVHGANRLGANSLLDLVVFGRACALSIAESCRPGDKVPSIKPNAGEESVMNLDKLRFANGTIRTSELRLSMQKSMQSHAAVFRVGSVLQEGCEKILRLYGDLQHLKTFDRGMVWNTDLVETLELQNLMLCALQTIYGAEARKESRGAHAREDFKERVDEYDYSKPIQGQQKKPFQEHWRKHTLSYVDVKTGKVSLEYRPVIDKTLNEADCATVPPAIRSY
Chain of porcine SDH (Q007T0 29-280): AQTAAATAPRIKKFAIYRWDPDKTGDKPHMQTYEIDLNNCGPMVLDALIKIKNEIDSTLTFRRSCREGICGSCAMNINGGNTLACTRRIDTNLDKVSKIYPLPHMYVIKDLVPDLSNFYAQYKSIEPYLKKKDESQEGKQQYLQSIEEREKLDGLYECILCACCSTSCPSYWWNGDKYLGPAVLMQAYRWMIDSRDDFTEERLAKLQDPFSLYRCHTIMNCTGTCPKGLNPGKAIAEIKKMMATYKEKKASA
Chain of porcine SDH (D0VWV4 30-169): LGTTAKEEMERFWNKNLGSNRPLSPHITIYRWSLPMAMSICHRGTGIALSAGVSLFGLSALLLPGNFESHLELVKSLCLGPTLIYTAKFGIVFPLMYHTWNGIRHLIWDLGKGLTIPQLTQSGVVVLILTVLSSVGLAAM
Chain of porcine SDH (A5GZW8 37-159): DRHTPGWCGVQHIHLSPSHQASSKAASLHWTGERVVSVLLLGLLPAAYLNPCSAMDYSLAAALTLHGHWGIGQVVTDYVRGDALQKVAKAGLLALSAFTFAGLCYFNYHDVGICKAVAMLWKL

In the case of `O=C(Nc1ccccc1-c1ccc(Cl)cc1)c1cccnc1Cl` [Boscalid], the inhibition at 50 µg/mL with V. mali and in the assay with B. cinerea was 100% each time. The same compound came in with an IC50 on porcine SDH of 1.67 µM. The inhibition at 0.5 µM on porcine SDH (read-out: SDH enzymatic inhibition, Inhibition (%) 0.5 µM) came out at 21.6%. The inhibition at 1 µM at porcine SDH (read-out: SDH enzymatic inhibition, Inhibition (%) 1 µM) is 43.3%. Also, the inhibition at 2 µM on porcine SDH (read-out: SDH enzymatic inhibition, Inhibition (%) 2 µM) is 53.6%. At porcine SDH (read-out: SDH enzymatic inhibition, Inhibition (%) 8 µM), the inhibition at 8 µM came to 81%.

What is called inhibition is the drop in the measured response relative to a control, in per cent. As usually defined, the IC50 is the concentration at which inhibition is half-maximal. The low end stands for greater potency, the high end for weaker potency.
